Screening data: PubChem, several laboratories
Shown are actives, neighbours in structure and some others; about 9.8% of the full set was active somewhere.
Calpain2 inh: inhibitors of pig calpain II. purified calpain II, fluorogenic peptide substrate, 30 min. inhibition, % at 16 µM. 0.37% of 220,000 active. AID 1236;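 active = inhibition above about 50%, limit read from the data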
Lmaj promast: Leishmania major promastigote growth inhibition | Leishmania major promastigotes, resazurin fluorescence viability | inhibition, % at 10 µM | 9% of 200,000 active; in the data active = inhibition above about 50%;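 note: promastigotes grown with compound for 44 hours at 28 °C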
WT yeast gro inh: growth inhibition of WT yeast, mitochondrial fusion screen | mitochondrial fusion phenotypic screen, WT strain | inhibition, % at 10 µM | 2.1% of 190,000 active | AID 1362; in the data active = inhibition above about 58%; tested in S. cerevisiae
Rad51 HR inh: Rad51 (human) homologous recombination inhibition; Q06609; hRad51 DNA strand exchange, fluorescence dequenching; inhibition, % at 10 µM; 0.085% of 200,000 active; AID 1385;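 active = inhibition above 40% at the single screening dose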;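 note: 0% = DMSO control wells and 100% = blanks with heterologous ssDNA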
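System: hRad51 filaments on single-stranded DNA; reagent: Fluorescein- and BHQ1-tagged 47-mer duplex; compound dosing: one concentration, 10 µM final; timing: filaments 15 min 37 °C, then compound 30 min; measured by: fluorescein emission 520 nm, excitation 485 nm; benchmarks: per-plate controls and blanks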
PMI act satM6P: PMI (human) activation, high substrate; coupled PMI enzyme assay, resazurin fluorescence, 20 min; hits give high values; 1 = untreated enzyme, 0 = substrate-free blank; 0.34% of 190,000 active; activation factor at 20 µM; P34949;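 active = activation factor of 2 or more at 20 µM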
Target sequence (P34949 whole entry, looked up): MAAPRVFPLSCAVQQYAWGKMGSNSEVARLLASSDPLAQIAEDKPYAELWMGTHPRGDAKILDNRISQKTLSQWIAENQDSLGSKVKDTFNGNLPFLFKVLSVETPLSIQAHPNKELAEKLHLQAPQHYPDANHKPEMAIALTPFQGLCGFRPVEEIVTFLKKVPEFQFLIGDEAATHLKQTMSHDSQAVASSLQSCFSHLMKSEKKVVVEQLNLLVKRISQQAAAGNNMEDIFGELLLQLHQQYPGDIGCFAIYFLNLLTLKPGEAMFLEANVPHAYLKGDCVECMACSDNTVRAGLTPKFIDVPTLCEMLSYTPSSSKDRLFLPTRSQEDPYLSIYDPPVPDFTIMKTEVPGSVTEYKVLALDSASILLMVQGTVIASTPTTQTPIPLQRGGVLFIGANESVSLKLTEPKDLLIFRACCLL
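test system = human PMI in coupled enzyme assay | medium = HEPES-buffered pH 7.4 with magnesium and detergent | also added = 1.0 mM mannose-6-phosphate substrate with 0.22 mM NADP+ | compound = 20 µM single dose | times = 20 min incubation at room temperature | measured by = resorufin fluorescence (Ex 544/Em 590 nm) from resazurin via diaphorase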
PMI activator: increases human mannose-6-phosphate isomerase activity. purified human PMI, coupled resazurin fluorescence, 20 min; hits give high values; 1 = vehicle control, 0 substrate-free wells. P34949. 0.005% of 190,000 active. activation factor at 20 µM;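 active = activation factor of 2 or more at 20 µM, relative to plate controls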
* = called active by the depositor.

For Cc1csc(SC(C)C(=O)NCC2CCCCC2)n1 (centres undefined) the results were Calpain2 inh 11.0, Lmaj promast 2.8, WT yeast gro inh 14.0, Rad51 HR inh -8.9, PMI act satM6P 0.9 and PMI activator 0.9.
CN(C)S(=O)(=O)c1ccc(C(=O)Nc2ccccc2[N+](=O)[O-])cc1 was read as Calpain2 inh -0.9, Lmaj promast 65.7*, WT yeast gro inh -9.8, Rad51 HR inh -3.5, PMI act satM6P 1.1 and PMI activator 1.1.
Fc1cccc(Cc2noc(CN3CCN(C4CCc5ccccc5C4)CC3)n2)c1 (centres undefined) was read as Calpain2 inh 33.5, Lmaj promast 89.5*, WT yeast gro inh 26.3, Rad51 HR inh 18.5, PMI act satM6P 0.8 and PMI activator 0.9.
For O=C(Nc1ccc(Br)c2ccccc12)c1ccc2ccccc2c1O the results were Calpain2 inh 12.3 and Rad51 HR inh -21.7.
COc1ccc(-c2cc(=Nc3ccc(C)cc3)c3ccccc3o2)cc1 was read as Calpain2 inh -6.4, Lmaj promast 63.5*, WT yeast gro inh 4.0, Rad51 HR inh 1.7, PMI act satM6P 1 and PMI activator 0.9.
For COc1cccc(NC(=O)Cn2c(=O)oc3cc(S(=O)(=O)N4CCCC4)ccc32)c1 the results were Calpain2 inh 11.1 and Rad51 HR inh 7.6.
Screening COc1cc(CNC(C)(C)CO)cc(Br)c1OCc1ccc(Cl)cc1Cl returned Calpain2 inh 3.8, Lmaj promast 99.9*, WT yeast gro inh 93.8*, Rad51 HR inh -8.6, PMI act satM6P 0.9 and PMI activator 1.
`O=C(NCc1cccs1)C1CCCN1C(=O)Nc1ccc(Cl)cc1` (centres undefined) gave Calpain2 inh -11.7, Lmaj promast 9.1, WT yeast gro inh 4.4, Rad51 HR inh 2.2, PMI act satM6P 1.1 and PMI activator 1.1.
Screening CCN(CC)S(=O)(=O)c1cccc(C(=O)Nc2nc3cc4c(cc3s2)OCCO4)c1 returned Calpain2 inh -125.5, Lmaj promast 92.6*, WT yeast gro inh 22.9, Rad51 HR inh 1.2, PMI act satM6P 0.9 and PMI activator 1.
O=C(Nc1ccc(F)cc1)C1=CC(=O)N2CCN=C2S1 was read as Calpain2 inh -22.1, Lmaj promast -4.7, WT yeast gro inh -18.9, Rad51 HR inh 28.2, PMI act satM6P 1.6 and PMI activator 1.2.
Screening O=C(CNC(=O)c1ccc(F)cc1)N/N=C/c1cc(Br)ccc1OCc1ccccc1 returned Calpain2 inh -40.1, Lmaj promast 95.7*, WT yeast gro inh 16.8, Rad51 HR inh -0.1, PMI act satM6P 0.8 and PMI activator 0.9.
`Cc1cc(C)nc(SCC(=O)N/N=C\C(Br)=C\c2ccccc2)n1` gave Calpain2 inh 23.4, Lmaj promast -2.5, WT yeast gro inh 0.8, Rad51 HR inh 0.8, PMI act satM6P 1 and PMI activator 0.9.
For Cc1onc(-c2c(F)cccc2Cl)c1C(=O)N1CCc2ccccc2C1 the results were Calpain2 inh 14.7, Lmaj promast 99.7*, WT yeast gro inh 14.3, Rad51 HR inh 12.3, PMI act satM6P 1 and PMI activator 1.
Screening COc1cc(NC(=O)c2ccc(COc3ccccc3Br)o2)cc(OC)c1OC returned Calpain2 inh -77.0, Lmaj promast 68.0*, WT yeast gro inh 49.4, Rad51 HR inh 17.2, PMI act satM6P 0.8 and PMI activator 0.8.
Screening CCN1CCN(c2ccc(NC(=O)c3ccc4c(c3)[nH]c(=O)n4Cc3ccc(F)cc3)cc2)CC1 returned Calpain2 inh -7.0, Lmaj promast 0.6, WT yeast gro inh 0.0, PMI act satM6P 1.1 and PMI activator 1.
Screening O=C(Nc1ccc(NC(=O)C2CCCCC2)nc1)c1ccco1 returned Calpain2 inh 22.8, Lmaj promast 86.4*, WT yeast gro inh 10.0, Rad51 HR inh -1.0, PMI act satM6P 1 and PMI activator 1.
COC(=O)C1CCN(C(=O)COC(=O)[C@@H]2CC(O)CN2S(=O)(=O)c2ccc3c(c2)OCCO3)CC1 (some centres undefined) was read as Calpain2 inh -17.2, Lmaj promast 50.8*, WT yeast gro inh 2.0, Rad51 HR inh 1.6, PMI act satM6P 0.9 and PMI activator 1.1.
Screening CC1(c2ccc(OCC#N)cc2)C=C(c2ccc(OCC#N)cc2)n2nc(C(F)(F)F)nc2N1 (centres undefined) returned Calpain2 inh 2.2, Lmaj promast 96.8*, WT yeast gro inh -1.2, Rad51 HR inh 2.8, PMI act satM6P 1 and PMI activator 1.
